Bioassay records as filed in PubChem.
Shown are actives, neighbours in structure and some others; about 5.7% of the full set was active somewhere.
Calb FLC: affects C. albicans growth with fluconazole | C. albicans CaCi-2 (fluconazole-resistant clinical isolate) + fluconazole, Alamar Blue growth, 48 h | growth inhibition, % (test concentration not listed) | hit rate 0.57% among 300,000 | AID 1979;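 active = growth inhibition above about 58% in most replicates, limit read from the data, passing the limit was not always enough; inconclusive = exactly half the replicates above a set limit; inactive = most replicates below a set limit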;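 note: all wells also contain fluconazole at 8 µg/ml as a sub-toxic cotreatment; 0% = median of DMSO wells and 100% = median of geldanamycin control wells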
SKKanGAS inh: blocks kanamycin growth of S. pyogenes SKKanGAS strain; BacTiter-Glo, 6 h; inhibition, % at 7.5 µM; hit rate 1.3% among 300,000;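 active = mean replicate score, as percent of positive control median, at least 50; inconclusive = mean below 50 but one replicate at or above 50; inactive = mean and every replicate below 50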;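 note: strain carries kanamycin resistance gene driven by streptokinase promoter and grows in 40 µg/ml kanamycin; loss of luminescence reflects streptokinase promoter inhibition or plain growth inhibition; 0% = median of DMSO wells and 100% = positive control at its reference dose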
Beta cell apopt: blocks beta cell apoptosis. INS-1E cytokine-induced death, ATP luminescence, 48 h; percent of positive-control rescue, neutral wells zero. protection from apoptosis, % (no concentration beside the values). hit rate 0.8% among 300,000. AID 435005;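 active = Every replicate reaches about 75%, or at least half do and their mean reaches it too, limit read from the data; inconclusive = At least half of replicates reach the limit but their mean does not; inactive = Under half of replicates reach the limit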;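 note: 0% = cytokine-treated negative control wells and 100% = positive control rescue; higher means more ATP so stronger rescue from cytokine killing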
T cruzi repl: T. cruzi replication inhibition; T. cruzi beta-gal in NIH3T3, luminescence, 90 h; inhibition, % (concentration not given with the values); hit rate 1.4% among 300,000;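 active = mean inhibition across valid replicates above about 55%, limit read from the data; inconclusive = mean below that limit but half or more replicates reach it; inactive = mean below it, under half of replicates reach it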;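 note: signal also drops with host cell toxicity which is not excluded here; 0% = plate median of DMSO wells and 100% = zero luminescence signal; higher percent means less beta-gal luminescence so fewer parasites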
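compound dosing = single 50 nL compound addition per well in DMSO | material = NIH/3T3 host cells with β-galactosidase reporter T. cruzi | input = 5,000 host fibroblasts per well | timing = ≥90 h infection period, 3 h prior cell attachment | read-out basis = percent inhibition of parasite-derived β-gal signal | detection = GalScreen β-gal luminescence, detergent lysis, 60 min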
CSC inhib: cancer stem cell inhibition | cancer stem cell-like cells viability, luminescence | hit rate 1.1% among 300,000 | inhibition, % at 7.5 µM; in the data active = inhibition above about 75%; inconclusive = no clear call, values can overlap the other calls; tested in HMLE shEcad cells
Mdm2 MdmX PPI: inhibitors of human Mdm2/MdmX interaction; O15151+Q00987; SaOS-2 split-luciferase Mdm2/MdmX complementation, luminescence; inhibition, % at 8 µM; hit rate 3% among 330,000; AID 485346;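 active = inhibition of at least 50% at 8 µM in the primary screen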
Target sequence (O15151 whole entry, looked up): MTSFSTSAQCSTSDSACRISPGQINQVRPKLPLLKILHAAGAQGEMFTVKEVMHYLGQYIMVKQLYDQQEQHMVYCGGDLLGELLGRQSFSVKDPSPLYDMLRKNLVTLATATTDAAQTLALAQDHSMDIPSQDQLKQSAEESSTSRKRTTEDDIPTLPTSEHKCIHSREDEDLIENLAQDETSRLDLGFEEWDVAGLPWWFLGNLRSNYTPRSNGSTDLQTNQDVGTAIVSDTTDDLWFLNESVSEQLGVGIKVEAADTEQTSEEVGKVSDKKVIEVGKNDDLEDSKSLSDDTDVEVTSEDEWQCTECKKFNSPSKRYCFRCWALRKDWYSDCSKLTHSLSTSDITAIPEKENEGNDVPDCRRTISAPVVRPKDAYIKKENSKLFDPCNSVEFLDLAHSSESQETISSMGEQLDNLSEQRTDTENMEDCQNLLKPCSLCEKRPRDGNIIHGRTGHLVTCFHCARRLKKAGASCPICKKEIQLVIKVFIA
Target sequence (Q00987 whole entry, looked up): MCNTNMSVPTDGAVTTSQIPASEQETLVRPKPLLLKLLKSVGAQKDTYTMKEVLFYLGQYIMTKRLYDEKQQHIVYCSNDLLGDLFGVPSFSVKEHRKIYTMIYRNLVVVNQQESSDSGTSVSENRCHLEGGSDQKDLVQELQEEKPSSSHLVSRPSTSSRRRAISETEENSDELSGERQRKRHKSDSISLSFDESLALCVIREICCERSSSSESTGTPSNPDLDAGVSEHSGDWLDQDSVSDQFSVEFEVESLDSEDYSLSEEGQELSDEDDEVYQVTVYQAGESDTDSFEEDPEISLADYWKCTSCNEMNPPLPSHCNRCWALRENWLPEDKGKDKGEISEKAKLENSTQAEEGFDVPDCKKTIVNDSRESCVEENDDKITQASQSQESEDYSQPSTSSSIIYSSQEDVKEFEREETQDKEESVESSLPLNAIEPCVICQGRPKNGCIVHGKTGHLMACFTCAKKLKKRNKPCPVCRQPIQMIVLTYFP
* = called active by the depositor; u = inconclusive; x = no result given.

SMILES | Calb FLC | SKKanGAS inh | Beta cell apopt | T cruzi repl | CSC inhib | Mdm2 MdmX PPI
CCc1c(C)nc2ncnn2c1NCCc1ccc(OC)cc1 | 5 | 15 | 97* | -37 | 47 | 30
O=C(O)c1ccc(CSc2nc(-c3ccc(Cl)cc3)cc(C(F)(F)F)n2)cc1 | -2 | 52* | -2 | -24 | u | 25
O=C(NCCc1ccccc1)C1=CCN(S(=O)(=O)c2ccccc2)CC1 | 4 | 2 | -3 | -8 | -12 | 7
CC1(C)CC2CC(C)(CN2C(=O)c2ccc([N+](=O)[O-])cc2)C1 (stereo unspecified) | -12 | 23 | 0 | -5 | -8 | -34
O=C(Nc1ccc2c(c1)N(S(=O)(=O)c1cccs1)CCC2)c1c(F)cccc1Cl | 14 | 51* | 15 | 17 | x | 34
CCc1ccc(C(C)NC(=O)/C=C/c2ccc(Br)cc2)cc1 (stereo unspecified) | u | -1 | -9 | 10 | x | 1
O=C(Nc1cccc(-c2cn3cccnc3n2)c1)c1ccc(Br)o1 | 9 | -7 | 1 | 71* | x | -4
O=C(NCC(O)CO)c1csc(Nc2cccc3ccccc23)n1 (stereo unspecified) | -2 | 11 | x | 1 | x | 28
CCCCCCCCOC(=O)c1c(CSC(=N)N)n(C)c2cc(Br)c(OC(C)=O)cc12 | 15 | 75* | -1 | 22 | 76* | -5
COCC(C)NC(=O)CSc1nc2ccccc2c(=O)n1CCc1ccc(S(N)(=O)=O)cc1 (stereo unspecified) | 5 | 0 | x | -14 | -27 | 14
c1ccc2cc(CCO[C@H]3CCCCO3)ncc2c1 | x | x | 0 | x | -4 | 2
COc1ccc(S(=O)(=O)Nc2ccc3c(c2)C(=O)N([C@H](C)CO)C[C@H](C)[C@@H](CN(C)S(C)(=O)=O)O3)cc1 | x | x | -2 | x | x | 2
COCCCNC(=O)C[C@H]1C[C@H](C(=O)N2CCOCC2)[C@@]2(CCC3CCCC3)c3[nH]c4cc(CCC(=O)N(C)C)ccc4c3CCN2C1=O | x | x | x | x | x | -6
C[n+]1c2n(c3ccccc31)N=C(c1ccc(Cl)cc1)CS2 | u | 6 | 76* | 37 | 12 | 12
O=C1C=CC(=O)N1c1ccc(OC(F)F)cc1 | x | x | 28 | x | 103* | x
COc1ccc(Cc2[nH]n3c(=O)c(Cl)c(C)nc3c2-c2ccccc2)cc1 | -7 | 122* | -2 | -8 | 10 | 21
CCOc1cc2nc(-c3ccc(OC)c(OC)c3)nc(N3CC(C)OC(C)C3)c2cc1OC (stereo unspecified) | -3 | 14 | 6 | 24 | -6 | 33
Cc1ccc(Cn2ccc(=O)c(OCc3c(Cl)cccc3Cl)c2C)cc1 | -3 | 70* | 26 | 16 | 65 | 20
FC(F)(F)c1cccc(CNC2c3ccccc3-c3ccccc32)c1 | -17 | 75* | -3 | 13 | 6 | -11
CC(=O)N1CCN(c2ccc(NC(=O)c3ccc(C(C)(C)C)cc3)cc2)CC1 | 109* | 4 | 8 | 12 | 15 | 32
CC(=O)NCCC(=O)Nc1cc(S(=O)(=O)N2CCCCC2)ccc1N1CCCCC1 | x | x | -5 | x | x | 14
Cc1ccc(-c2csc(NCCn3c(C)nc4cc(C(F)(F)F)ccc43)n2)cc1 | x | x | 0 | x | 29 | 20
Cc1[nH]c2ccccc2c1/C=C/c1cc[n+](C)cc1 | 104* | 3 | x | 50 | x | x
CC(C)(C)CN1CCNC[C@H]1Cc1cccc2ccccc12 | 12 | 8 | -1 | 7 | 5 | 29
CN(CC(=O)Nc1cccc(F)c1)C(=O)c1cn(-c2ccccc2)nc1-c1ccc(Cl)cc1 | x | x | 18 | x | 102* | 26
SMILES | Calb FLC | SKKanGAS inh | Beta cell apopt | T cruzi repl | CSC inhib | Mdm2 MdmX PPI
COc1ccc(/C=N/n2c(C)nc3c([nH]c4ccccc43)c2=O)cc1CN1CCCC(C)(C)C1 | 3 | 70* | 26 | 34 | 1 | 25
CC1CN(C(=O)Cn2cc(S(=O)(=O)CC(=O)N3CCOCC3)c3ccccc32)CC(C)O1 (stereo unspecified) | 3 | 2 | -3 | -14 | -3 | 9
Cc1cccc(C(=O)OCC(=O)NC(=O)NCc2ccccc2)c1 | x | x | -4 | x | -23 | -19
Cc1nc(NC(=O)c2ccco2)sc1-c1csc(Nc2ccc(Cl)cc2)n1 | 4 | 27 | 7 | 30 | 91* | 19
Cc1cc(C)cc(NC(=O)C2CCN(S(=O)(=O)c3ccc4[nH]c(=O)ccc4c3)CC2)c1 | -8 | -9 | 8 | -17 | x | 25
CCc1cc2c(COC(=O)c3cc(S(=O)(=O)N4CCOCC4)ccc3F)cc(=O)oc2cc1O | x | x | -6 | x | 16 | 31
CC(=O)N1c2ccc(S(=O)(=O)N3CCCCC3)cc2CC1C(=O)Nc1ccc(C)cc1 (stereo unspecified) | -1 | 5 | x | 3 | 2 | 6
COc1ccc(CNCCC(c2ccc(OC)cc2)c2ccccc2OC)cc1 (stereo unspecified) | 0 | 0 | 6 | 43 | 14 | 20
Cc1c(Cl)cccc1NC(=O)CNC(=O)CCCc1nc2ccccc2c(=O)[nH]1 | x | x | x | x | x | 12
O=C1C2C(c3ccccc3)CC=CC2[C@H](c2ccoc2)N1Cc1ccccc1 (stereo partly specified) | -2 | 13 | -5 | 14 | 19 | 2
N#CC(C#N)=NNc1ccc([N+](=O)[O-])cc1 | -7 | 86* | 14 | 52 | 61 | 26
CC1CCN(C(=O)CN2C(=O)C(=O)N(C(C)C)C2=O)c2ccccc2S1 (stereo unspecified) | x | x | -1 | x | x | 7
CCc1cccc2sc(N(CCCN3CCOCC3)C(=O)CS(=O)(=O)c3ccccc3)nc12 | 7 | 42 | -7 | -2 | x | 18
CCN(CC(=O)Nc1ccc(OC)c(OC)c1)CC(=O)Nc1ccccc1C(F)(F)F | 12 | 3 | 0 | -6 | -15 | -1
CCOC(=O)C1CCCN(S(=O)(=O)c2ccc3c(c2)N(C(C)=O)CCO3)C1 (stereo unspecified) | -34 | 2 | -11 | -4 | -20 | 13
CC(C)Oc1cccc(C(=O)C2CCCN(Cc3cnn(C(C)C)c3)C2)c1 (stereo unspecified) | -18 | -14 | x | 78* | 6 | -14
Cc1ccc(C2CC(c3cccs3)=NN2C(=O)c2ccc(Br)o2)cc1 (stereo unspecified) | -2 | 88* | 15 | 31 | 19 | 25
CCS(=O)(=O)c1nc(S(=O)(=O)c2ccc(C)cc2)c(NCCN2CCOCC2)s1 | -1 | 54* | 7 | 36 | -13 | 10
COc1ccc(S[C@@H](CCN2CC[C@H](NC(=O)OCc3ccccc3)CCC2=O)c2ccccc2)cc1 | x | x | 3 | x | 82* | 17
COC(=O)CNC(=O)CSc1nc2sc(-c3ccccc3)cc2c(=O)n1-c1ccccc1 | -2 | 10 | -9 | -2 | -11 | -2
Cc1cccnc1NC(=O)c1ccc(Cl)c(S(=O)(=O)N2CCCCCC2)c1 | -1 | -4 | -4 | 15 | -2 | -12
CC(C)n1nc(C(=O)Oc2cccc(Cl)c2Cl)c2ccccc2c1=O | -2 | -4 | -1 | -10 | 0 | 24
CCCOc1ccc(C(=O)NNC(=S)NC(C)=O)cc1 | 102* | 93* | 34 | -9 | 10 | 34
COc1ccc(/C(C)=N/N2C(=O)c3ccccc3NC2c2ccc(O)c(OC)c2)cc1 (stereo unspecified) | -2 | -2 | -1 | -12 | -7 | -7
COc1ccc(C(=O)C2CCCN(Cc3c(C)[nH]c4ccccc34)C2)c(OC)c1 (stereo unspecified) | -5 | -13 | 6 | 62* | -2 | 15
